In brackets after ≈: the same amount, converted by molar mass.
Legend:
[1] = Drug uptake in tumor of athymic mouse xenografted with human MCF7 cells at 100 mg/kg, po after 4 hrs; format: ADME, organism-based, Neoplasm; design: dose 100 mg/kg, route oral; conditions: read-out: Drug uptake
[2] = Drug uptake in tumor of athymic mouse xenografted with human MCF7 cells at 100 mg/kg, po after 1 hr; format: ADME, organism-based, Neoplasm; design: dose 100 mg/kg, route oral; conditions: read-out: Drug uptake
[3] = Plasma concentration in athymic mouse plasma xenografted with human MCF7 cells at 100 mg/kg, po after 4 hrs; format: ADME, organism-based; design: dose 100 mg/kg, route oral
Procedure, shortened: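 MCF-7 cells (5 × 10^6 in 50% cold HBSS/50% growth-factor-reduced Matrigel) implanted subcutaneously in the hindflank of 5−8-week-old female nude mice. When tumors reached 40−150 mg, mice received a single oral dose. Plasma exposure was measured after dosing, and scheduled takedown was at 4 h.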

Mus musculus [4] = assay: In vivo inhibition of mTORC1-mediated phosphorylation of 4EBP1 at ([…]) in human MCF7 cells xenografted into athymic nude mouse at 100 mg/kg, po after 24 hrs by Western blotting analysis relative to control; format: functional; conditions: MCF7, 24 h
Mus musculus [5] = assay: In vivo inhibition of mTORC1-mediated phosphorylation of p70S6K at […] in human MCF7 cells xenografted into athymic nude mouse at 100 mg/kg, po after 4 hrs by Western blotting analysis relative to control; format: functional; conditions: MCF7, 4 h
Procedure, shortened: (§1)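 MCF-7 cells (DMEM, 10% FBS) were implanted subcutaneously at 5 × 10^6 cells in 50% cold HBSS/50% growth-factor-reduced matrigel into the hindflank of 5−8 week old female nude mice. At tumor size 40−150 mg, mice received a single oral dose of 100 mg/kg. Tumor lysates were pooled per group. Phospho-AKT (S473, T308), p70S6K (T389), S6 (S240/244) and 4E-BP1 (T37/46) were measured by Western blot normalized to α-tubulin.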

Mus musculus [6] = assay: In vivo inhibition of mTORC1-mediated phosphorylation of p70S6K at […] in human MCF7 cells xenografted into athymic nude mouse at 100 mg/kg, po after 1 hr by Western blotting analysis relative to control; format: functional; conditions: MCF7, 1 h; procedure, shortened: as §1
[7] = Drug uptake in tumor of athymic mouse xenografted with human PC3 cells at 100 mg/kg, po after 8 hrs; format: ADME, organism-based, Neoplasm, PC-3; design: dose 100 mg/kg, route oral; conditions: read-out: Drug uptake
Procedure, shortened: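 PC-3 cells (3 × 10⁶, passages 10–14, in ice-cold HBSS) were implanted sc in 5–8 week old male nude mice. Tumors of 200–500 mg received a single oral 100 mg/kg dose. Plasma and tumor were collected at 1, 4, 8, 16, 24 and 32 h and homogenized in buffer. Lysates were pooled per group (n = 5), and phospho-proteins were measured by Western blot normalized to α-tubulin.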

Mus musculus [8] = assay: In vivo inhibition of mTORC1-mediated phosphorylation of 4EBP1 at ([…]) in human PC3 cells xenografted into athymic nude mouse at 100 mg/kg, po after 32 hrs by Western blotting analysis relative to control; format: functional; conditions: PC-3, 32 h
Procedure, shortened: (§2)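 PC-3 cells grown in DMEM with 20% FBS were implanted subcutaneously at 3 × 10^6 cells in ice-cold HBSS into the hindflank of 5−8 week old male nude mice. At tumor size 200−500 mg, mice received a single oral dose of 100 mg/kg. Plasma and tumors were collected at 1, 4, 8, 16, 24 and 32 h. Tumor lysates from each group (n = 5) were pooled. Phospho-proteins were quantified by Western blot and normalized to α-tubulin.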

[9] = target: Tyrosine-protein kinase JAK2 (Homo sapiens, UniProt O60674); assay: Inhibition of JAK2 (unknown origin)
Tyrosine-protein kinase JAK2, sequence (O60674 whole entry): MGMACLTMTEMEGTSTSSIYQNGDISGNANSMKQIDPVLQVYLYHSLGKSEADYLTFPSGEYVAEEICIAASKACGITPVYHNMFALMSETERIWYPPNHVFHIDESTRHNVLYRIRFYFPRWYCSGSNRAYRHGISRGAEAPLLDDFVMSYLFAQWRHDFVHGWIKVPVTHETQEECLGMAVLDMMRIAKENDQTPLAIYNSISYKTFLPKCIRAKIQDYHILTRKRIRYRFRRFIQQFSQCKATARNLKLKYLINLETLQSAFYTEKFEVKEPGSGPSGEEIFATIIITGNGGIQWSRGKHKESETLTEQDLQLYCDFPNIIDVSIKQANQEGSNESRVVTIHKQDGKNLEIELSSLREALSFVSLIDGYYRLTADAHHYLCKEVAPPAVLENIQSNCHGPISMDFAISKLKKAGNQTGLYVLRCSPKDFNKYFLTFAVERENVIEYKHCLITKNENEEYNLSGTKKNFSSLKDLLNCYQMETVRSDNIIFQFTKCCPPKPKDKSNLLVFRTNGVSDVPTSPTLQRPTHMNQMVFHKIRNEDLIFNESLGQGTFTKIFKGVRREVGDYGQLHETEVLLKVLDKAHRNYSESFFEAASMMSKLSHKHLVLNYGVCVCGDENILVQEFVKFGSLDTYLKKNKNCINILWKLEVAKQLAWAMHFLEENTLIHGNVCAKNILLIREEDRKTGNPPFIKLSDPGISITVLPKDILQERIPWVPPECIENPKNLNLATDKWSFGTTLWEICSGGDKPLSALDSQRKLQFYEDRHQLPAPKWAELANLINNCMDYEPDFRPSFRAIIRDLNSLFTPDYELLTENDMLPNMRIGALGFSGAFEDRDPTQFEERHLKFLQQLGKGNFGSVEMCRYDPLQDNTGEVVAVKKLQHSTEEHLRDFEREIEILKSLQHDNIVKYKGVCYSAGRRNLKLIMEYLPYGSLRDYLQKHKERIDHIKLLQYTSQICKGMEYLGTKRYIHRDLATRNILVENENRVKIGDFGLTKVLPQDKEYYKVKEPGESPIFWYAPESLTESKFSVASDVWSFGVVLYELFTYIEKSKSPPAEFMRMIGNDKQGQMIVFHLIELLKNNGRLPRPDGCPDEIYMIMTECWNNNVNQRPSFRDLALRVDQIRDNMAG

[10] = target: Heat shock protein HSP 90-beta (Homo sapiens, UniProt P08238); assay: Inhibition of HSP90 (unknown origin)
Heat shock protein HSP 90-beta, sequence (P08238 whole entry, canonical isoform): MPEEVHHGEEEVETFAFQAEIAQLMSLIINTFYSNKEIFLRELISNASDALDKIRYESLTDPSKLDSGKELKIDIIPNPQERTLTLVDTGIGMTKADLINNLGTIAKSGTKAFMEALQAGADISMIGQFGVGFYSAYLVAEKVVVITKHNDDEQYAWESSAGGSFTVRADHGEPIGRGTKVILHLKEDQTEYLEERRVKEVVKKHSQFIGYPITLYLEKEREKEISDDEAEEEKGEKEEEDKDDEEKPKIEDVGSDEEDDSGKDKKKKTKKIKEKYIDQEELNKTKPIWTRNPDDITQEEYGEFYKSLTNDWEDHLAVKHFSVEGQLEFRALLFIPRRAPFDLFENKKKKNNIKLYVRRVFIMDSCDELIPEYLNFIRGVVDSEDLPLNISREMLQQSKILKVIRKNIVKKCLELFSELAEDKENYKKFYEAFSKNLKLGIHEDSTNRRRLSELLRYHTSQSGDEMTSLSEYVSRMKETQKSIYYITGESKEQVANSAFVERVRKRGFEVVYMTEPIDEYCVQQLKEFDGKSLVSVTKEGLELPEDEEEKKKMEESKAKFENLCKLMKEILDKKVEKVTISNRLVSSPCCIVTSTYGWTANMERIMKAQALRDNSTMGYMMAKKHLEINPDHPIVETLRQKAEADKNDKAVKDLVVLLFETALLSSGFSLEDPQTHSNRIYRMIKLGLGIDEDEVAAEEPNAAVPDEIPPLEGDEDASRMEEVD

[11] = target: Phosphatidylinositol 4,5-bisphosphate 3-kinase catalytic subunit beta isoform (Homo sapiens, UniProt P42338); assay: Inhibition of PI3Kbeta (unknown origin)
Phosphatidylinositol 4,5-bisphosphate 3-kinase catalytic subunit beta isoform, sequence (P42338 whole entry, canonical isoform): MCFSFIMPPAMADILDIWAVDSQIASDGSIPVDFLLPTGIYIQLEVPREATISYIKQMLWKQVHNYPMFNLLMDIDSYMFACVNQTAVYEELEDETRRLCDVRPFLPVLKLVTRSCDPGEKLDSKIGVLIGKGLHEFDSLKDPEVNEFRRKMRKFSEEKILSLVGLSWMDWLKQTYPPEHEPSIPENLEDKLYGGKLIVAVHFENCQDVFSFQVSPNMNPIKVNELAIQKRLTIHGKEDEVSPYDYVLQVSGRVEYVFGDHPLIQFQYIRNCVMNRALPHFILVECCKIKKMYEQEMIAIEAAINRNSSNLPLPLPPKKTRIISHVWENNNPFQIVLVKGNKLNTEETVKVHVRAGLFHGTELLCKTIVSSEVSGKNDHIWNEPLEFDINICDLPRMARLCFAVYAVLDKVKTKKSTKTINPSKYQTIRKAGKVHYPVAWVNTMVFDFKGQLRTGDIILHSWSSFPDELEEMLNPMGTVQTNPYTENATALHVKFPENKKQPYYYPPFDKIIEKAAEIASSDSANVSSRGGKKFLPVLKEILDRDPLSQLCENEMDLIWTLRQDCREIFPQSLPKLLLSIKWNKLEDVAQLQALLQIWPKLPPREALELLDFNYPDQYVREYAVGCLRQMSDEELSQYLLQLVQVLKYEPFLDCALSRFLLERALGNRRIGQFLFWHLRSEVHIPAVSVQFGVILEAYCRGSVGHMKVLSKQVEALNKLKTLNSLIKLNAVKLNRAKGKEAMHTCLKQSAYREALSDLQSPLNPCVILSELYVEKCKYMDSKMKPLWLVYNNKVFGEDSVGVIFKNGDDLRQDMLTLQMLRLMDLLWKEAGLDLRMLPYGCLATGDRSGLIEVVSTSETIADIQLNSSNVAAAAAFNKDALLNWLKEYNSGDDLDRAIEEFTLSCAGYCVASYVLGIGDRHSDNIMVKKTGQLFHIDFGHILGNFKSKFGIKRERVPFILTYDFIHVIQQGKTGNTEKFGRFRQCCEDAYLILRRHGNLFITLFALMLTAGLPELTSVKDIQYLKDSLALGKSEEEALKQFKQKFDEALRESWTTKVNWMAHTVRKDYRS

[12] = Volume of distribution at steady state in Beagle dog at 3 mg/kg, iv; format: ADME, organism-based, Canis lupus familiaris; design: dose 3 mg/kg, route intravenous; conditions: in vivo, read-out: Vdss
[13] = Clearance in Beagle dog at 3 mg/kg, iv; format: ADME, organism-based, Canis lupus familiaris; design: dose 3 mg/kg, route intravenous; conditions: in vivo
Procedure, shortened: (§3)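 Single-dose PK: female athymic nude mice (10 mg/kg), female CD rats and male beagle dogs (3 mg/kg), male cynomolgus monkeys (3 mg/kg), given iv and by oral gavage. Solution in EPW (5% ethanol/45% PEG400/water), with 1:2 HCl (m/m) for mouse, rat and dog and 1:1.5 HCl (m/m) for monkey. Plasma levels followed over 24 h.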

[14] = Clearance in athymic nude mouse at 10 mg/kg, iv; format: ADME, organism-based; design: dose 10 mg/kg, route intravenous; conditions: in vivo; procedure, shortened: as §3
[15] = Half life in athymic nude mouse at 10 mg/kg, iv; format: ADME, organism-based; design: dose 10 mg/kg, route intravenous; conditions: in vivo; procedure, shortened: as §3
[16] = Half life in CD rat at 3 mg/kg, iv; format: ADME, organism-based; design: dose 3 mg/kg, route intravenous; conditions: in vivo; procedure, shortened: as §3
[17] = Tmax in athymic nude mouse at 10 mg/kg, po; format: ADME, organism-based; design: dose 10 mg/kg, route oral; conditions: in vivo
[18] = Cmax in Beagle dog at 3 mg/kg, iv; format: ADME, organism-based, Canis lupus familiaris; design: dose 3 mg/kg, route intravenous; conditions: in vivo; procedure, shortened: as §3
[19] = Cmax in Beagle dog at 3 mg/kg, po; format: ADME, organism-based, Canis lupus familiaris; design: dose 3 mg/kg, route oral; conditions: in vivo; procedure, shortened: as §3
[20] = Metabolic stability in dog liver microsomes after 30 mins; format: ADME, Canis lupus familiaris, Microsome; conditions: read-out: Stability
[21] = Kinetic solubility of the compound; format: physicochemical; conditions: read-out: Kinetic_solubility
CDK3/cyclin E = CDK3/cyclin E (Homo sapiens, UniProt O96020+P24864+Q00526); assay: Inhibition of CDK3/Cyclin E (unknown origin); format: protein-complex assay
[22] = target: Dual specificity mitogen-activated protein kinase kinase 1 (Homo sapiens, UniProt Q02750); assay: Inhibition of MEK1 (unknown origin)
Dual specificity mitogen-activated protein kinase kinase 1, sequence (Q02750 whole entry): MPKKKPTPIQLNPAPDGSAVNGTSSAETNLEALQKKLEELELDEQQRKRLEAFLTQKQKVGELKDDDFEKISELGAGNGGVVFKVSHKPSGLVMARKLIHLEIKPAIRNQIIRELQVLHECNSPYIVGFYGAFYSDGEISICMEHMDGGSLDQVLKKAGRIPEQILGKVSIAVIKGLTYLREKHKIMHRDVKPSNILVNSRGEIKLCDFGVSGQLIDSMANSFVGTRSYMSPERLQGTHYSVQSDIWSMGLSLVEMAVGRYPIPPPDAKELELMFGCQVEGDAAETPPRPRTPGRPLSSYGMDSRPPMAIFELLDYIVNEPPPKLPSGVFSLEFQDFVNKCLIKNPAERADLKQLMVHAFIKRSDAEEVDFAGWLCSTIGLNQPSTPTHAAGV

Mus musculus [23] = assay: In vivo inhibition of mTORC1-mediated phosphorylation of 4EBP1 at ([…]) in human PC3 cells xenografted into athymic nude mouse at 100 mg/kg, po after 8 hrs by Western blotting analysis relative to control; format: functional; conditions: PC-3, 8 h; procedure, shortened: as §2
Mus musculus [24] = assay: In vivo inhibition of mTORC2-mediated phosphorylation of AKT at […] in human PC3 cells xenografted into athymic nude mouse at 100 mg/kg, po after 16 hrs by Western blotting analysis relative to control; format: functional; conditions: PC-3, 16 h
Procedure, shortened: (§4)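 Human PC-3 cells were implanted subcutaneously into the hindflank of male nude mice aged 5−8 weeks, at 3 × 10^6 cells (passages 10−14, >95% viability) in ice-cold HBSS. At a tumor size of 200−500 mg, mice got one oral 100 mg/kg dose. Tumors were taken at 1, 4, 8, 16, 24 and 32 h. Lysates (n = 5 per group) were pooled, and phospho-AKT (T308) was read by Western blot, normalized to α-tubulin.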

Mus musculus [25] = assay: In vivo inhibition of mTORC2-mediated phosphorylation of AKT at […] in human PC3 cells xenografted into athymic nude mouse at 100 mg/kg, po after 1 hr by Western blotting analysis relative to control; format: functional; conditions: PC-3, 1 h; procedure, shortened: as §4
Mus musculus [26] = assay: In vivo inhibition of mTORC2-mediated phosphorylation of AKT at serine 473 in human PC3 cells xenografted into athymic nude mouse at 100 mg/kg, po after 32 hrs by Western blotting analysis relative to control; format: functional; conditions: PC-3, 32 h; procedure, shortened: as §2
Cytochrome P450 3A4 = Cytochrome P450 3A4 (Homo sapiens, UniProt P08684); assay: Induction of CYP3A4 (unknown origin); format: ADME
Cytochrome P450 3A4, sequence (P08684 whole entry): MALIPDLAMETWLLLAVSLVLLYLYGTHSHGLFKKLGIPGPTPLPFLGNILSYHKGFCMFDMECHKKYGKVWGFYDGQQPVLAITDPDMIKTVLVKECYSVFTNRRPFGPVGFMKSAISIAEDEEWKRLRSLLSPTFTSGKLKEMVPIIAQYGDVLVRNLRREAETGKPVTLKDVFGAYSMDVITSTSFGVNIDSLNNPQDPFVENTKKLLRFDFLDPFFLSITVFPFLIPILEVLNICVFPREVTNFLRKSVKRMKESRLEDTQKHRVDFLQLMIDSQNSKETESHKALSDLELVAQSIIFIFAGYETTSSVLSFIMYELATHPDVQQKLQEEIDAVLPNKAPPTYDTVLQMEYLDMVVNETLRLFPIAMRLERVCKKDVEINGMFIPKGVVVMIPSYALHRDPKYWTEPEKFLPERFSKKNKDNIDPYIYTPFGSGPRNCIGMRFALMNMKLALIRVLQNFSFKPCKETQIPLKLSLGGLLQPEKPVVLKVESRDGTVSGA

[27] = target: Voltage-gated inwardly rectifying potassium channel KCNH2 (Homo sapiens, UniProt Q12809); assay: Activity at human ERG by patch clamp technique
Voltage-gated inwardly rectifying potassium channel KCNH2, sequence (Q12809 whole entry): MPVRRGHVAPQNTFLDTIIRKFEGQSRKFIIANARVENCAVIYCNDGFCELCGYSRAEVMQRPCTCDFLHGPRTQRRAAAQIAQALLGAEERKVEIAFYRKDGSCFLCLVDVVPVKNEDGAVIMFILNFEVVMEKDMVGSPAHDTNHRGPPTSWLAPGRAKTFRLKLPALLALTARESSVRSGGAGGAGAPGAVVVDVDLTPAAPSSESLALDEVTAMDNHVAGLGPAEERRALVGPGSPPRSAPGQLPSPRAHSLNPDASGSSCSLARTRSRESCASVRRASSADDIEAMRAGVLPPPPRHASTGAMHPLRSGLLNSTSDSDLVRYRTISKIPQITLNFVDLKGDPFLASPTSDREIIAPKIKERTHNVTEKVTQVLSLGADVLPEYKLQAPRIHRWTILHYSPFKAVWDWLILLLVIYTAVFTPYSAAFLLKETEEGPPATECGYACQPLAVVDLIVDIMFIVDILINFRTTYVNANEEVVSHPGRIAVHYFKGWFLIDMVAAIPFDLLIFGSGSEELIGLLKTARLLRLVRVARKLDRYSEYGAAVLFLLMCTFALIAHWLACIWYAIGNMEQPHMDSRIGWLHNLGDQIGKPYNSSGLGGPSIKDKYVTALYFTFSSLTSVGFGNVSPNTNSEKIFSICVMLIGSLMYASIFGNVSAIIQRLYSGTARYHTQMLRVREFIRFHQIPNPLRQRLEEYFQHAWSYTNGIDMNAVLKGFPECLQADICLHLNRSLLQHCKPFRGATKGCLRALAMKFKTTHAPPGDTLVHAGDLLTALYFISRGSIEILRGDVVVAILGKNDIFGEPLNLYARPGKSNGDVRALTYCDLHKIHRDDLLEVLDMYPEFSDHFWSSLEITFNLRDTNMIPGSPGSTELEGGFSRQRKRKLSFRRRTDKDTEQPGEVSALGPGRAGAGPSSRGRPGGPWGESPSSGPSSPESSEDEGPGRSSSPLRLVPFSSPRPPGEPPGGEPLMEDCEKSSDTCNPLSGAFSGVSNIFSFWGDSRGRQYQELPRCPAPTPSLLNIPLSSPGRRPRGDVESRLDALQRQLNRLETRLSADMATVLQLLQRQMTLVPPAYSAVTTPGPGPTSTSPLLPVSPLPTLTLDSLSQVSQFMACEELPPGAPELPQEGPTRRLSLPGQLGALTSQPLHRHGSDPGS
Procedure, shortened: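 hERG current measured by manual patch clamp.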

## Cc1c(C(=O)N2CCOc3ccc(-c4ccc(N)nc4)cc3C2)ccc(S(C)(=O)=O)c1F
[1]
  concentration at 4 h: 35.9 µM
[2]
  concentration at 1 h: 36.1 µM
[3]
  concentration at 4 h: 30.1 µM
Mus musculus [4]
  inhibition in vivo at 100 mg/kg: -17%
Mus musculus [5]
  inhibition in vivo at 100 mg/kg: 85%
Mus musculus [6]
  inhibition in vivo at 100 mg/kg: 85%
[7]
  concentration at 8 h: 25.5 µM
Mus musculus [8]
  inhibition in vivo at 100 mg/kg: 33%
[9]
  IC50: > 3.5 µM
[10]
  IC50: > 3.5 µM
[11]
  IC50: > 5 µM
[12]
  Vd: 3.15 L/kg
[13]
  clearance: 9.97 mL/min/kg
[14]
  clearance: 45.8 mL/min/kg
[15]
  half-life: 81 min
[16]
  half-life: 27 min
[17]
  Tmax: 30 min
[18]
  Cmax: 2.28 µM
[19]
  Cmax: 1.66 µM
[20]
  remaining at 0.5 h: 82%
[21]
  solubility kinetic: 232 µM (≈ 106 µg/mL)
CDK3/cyclin E
  IC50: > 10 µM
[22]
  IC50: > 3.5 µM
Mus musculus [23]
  inhibition in vivo at 100 mg/kg: 92%
Mus musculus [24]
  inhibition in vivo at 100 mg/kg: 36%
Mus musculus [25]
  inhibition in vivo at 100 mg/kg: -24%
Mus musculus [26]
  inhibition in vivo at 100 mg/kg: 10%
Cytochrome P450 3A4
  Activity: 50 µM
[27]
  Activity: 15.9 µM
